The source made the active and inactive calls. The calls are words filed in the database; no cut-off is given here.

Data set [1] deals with Escherichia coli. The experiment in a line: Induction of Escherichia coli supercoiled plasmid pBR322 DNA cleavage at 0.5 uM to 50 uM after 24 hrs using ethidium bromide by gel electrophoresis. An outline of the steps: (§1)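 Supercoiled pBR322 (3.5 nM) exposed to agent at 24 h at ambient temperature in BPE buffer, pH 7.4; chlorambucil as control. Supercoiled, open-circular and linear forms separated by 1% agarose electrophoresis in 1× TAE, ethidium bromide-stained, with supercoiled, linear (EcoRI-cut) and nicked plasmid controls.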

Data set [2] can be described thus: Induction of alkylation of 5'-FAM-labeled scrambled duplex oligonucleotide DNA (unknown origin) at guanine residues at 5 to 50 uM after 24 hrs by sequencing gel analysis.
Data set [3] deals with Escherichia coli. The experiment in a line: Induction of Escherichia coli supercoiled plasmid pBR322 DNA cleavage at 0.5 uM to 50 uM after 3 hrs at 37 degC using ethidium bromide by gel electrophoresis. The method in brief:
(§2)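 Supercoiled pBR322 (3.5 nM) incubated with agent at 0.5, 5 or 50 µM for 3 h at 37 °C in bisphosphate–EDTA (BPE) buffer, pH 7.4; chlorambucil 50 µM as control. Dilutions freshly made in water from 8 mM DMSO stock. Forms resolved on 1% agarose in 1× TAE, ethidium bromide-stained; supercoiled, EcoRI-linearised and nicked open-circular plasmid as markers.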

Data set [4] has as its system Escherichia coli. The experiment in a line: Induction of Escherichia coli supercoiled plasmid pBR322 DNA cleavage at 0.5 uM after 3 hrs at 37 degC using ethidium bromide by gel electrophoresis. An outline of the steps:
(§3)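 Supercoiled pBR322 (3.5 nM) incubated with agent at 0.5, 5 or 50 µM in BPE buffer pH 7.4 for 3 h at 37 °C. Agent diluted fresh in water from DMSO stock. Products resolved on 1% agarose gel in 1× TAE and stained with ethidium bromide. Controls on gel were supercoiled, EcoRI-linearised and open circular plasmid markers. Chlorambucil at 50 µM was the reference agent.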

In data set [5] the test system is Escherichia coli. Put plainly: Induction of Escherichia coli supercoiled plasmid pBR322 DNA cleavage at 50 uM after 24 hrs using ethidium bromide by gel electrophoresis. The method in brief:
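Supercoiled pBR322 (3.5 nM) incubated with agent in BPE buffer pH 7.4 at ambient temperature for 24 h. Products resolved on 1% agarose gel in 1× TAE and stained with ethidium bromide. Supercoiled, linear and open circular plasmid markers were run alongside.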

Data set [6] has as its system Escherichia coli. The experiment in a line: Induction of Escherichia coli supercoiled plasmid pBR322 DNA cleavage at 50 uM after 3 hrs at 37 degC using ethidium bromide by gel electrophoresis. An outline of the steps: as §3
The subject of data set [7] is Escherichia coli. The experiment in a line: Induction of Escherichia coli supercoiled plasmid pBR322 DNA cleavage at 5 uM after 3 hrs at 37 degC using ethidium bromide by gel electrophoresis. The method in brief: as §3
Data set [8] can be described thus: Reactive aziridinium ion formation in distilled water assessed as dihydroxyl substituted product formation at 80 uM at 37 degC after 15 mins by ESI-MS analysis. The data set is classed as physicochemical. Conditions: buffer, 0.25 h. An outline of the steps: (§4)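 An 80 µM solution of agent in distilled water was kept at 37 °C. Aliquots were taken at 0, 15, 30, 45, 60 and 120 min, diluted with methanol and analysed by ESI-MS for hydroxyl-substituted and aziridinium ion species.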

A short description of data set [9]: Reactive aziridinium ion formation in distilled water assessed as electrophilic aziridinium formation at 80 uM at 37 degC after 15 mins by ESI-MS analysis. The format is physicochemical. As to conditions: buffer, 0.25 h. An outline of the steps:
as §4

Data set [10] relates to Escherichia coli. The experiment in a line: Binding affinity to Escherichia coli supercoiled plasmid pBR322 DNA at 50 uM after 24 hrs using ethidium bromide by gel electrophoresis. The method in brief: as §1
In data set [11] the test system is Escherichia coli. Put plainly: Binding affinity to Escherichia coli supercoiled plasmid pBR322 DNA at 50 uM after 3 hrs at 37 degC using ethidium bromide by gel electrophoresis. The method in brief:
as §2

In the case of `CC1(C)CC(Cl)CN(CCCC[C@@H](C(=O)OCCc2ccccc2)N2CC(Cl)CC(C)(C)C2)C1` (stereo partly drawn), the result in [1], in [2] and in [3] was Active.
Turning to `CC1(C)CC(Cl)CN(CCCCCN2CC(Cl)CC(C)(C)C2)C1` (stereo not drawn), in data set [4], the outcome was Active.
As for `O=C(O)CCCc1ccc(N(CCCl)CCCl)cc1`, the outcome in data set [5] and in [6] was inactive.
In the case of `CC1(C)CC(Cl)CN(CCCCN2CC(Cl)CC(C)(C)C2)C1` (stereo not drawn), the outcome in [4] was Active.
On the same count and under the same terms, in the case of `CC1(C)CC(Cl)CN(CCCN2CC(Cl)CC(C)(C)C2)C1` (stereo not drawn) it was “Active”.
In the case of `COC(=O)[C@H](CCCCN1CC(Cl)CC(C)(C)C1)N1CC(Cl)CC(C)(C)C1` (stereo partly drawn), the outcome in data set [7], in data set [1], in data set [2] and in data set [3] was Active. Besides, the outcome in [8] and in data set [9] was Active.
As for `CC1(C)CC(Cl)CN(CCCC[C@@H](C(=O)Oc2cccc3ccccc23)N2CC(Cl)CC(C)(C)C2)C1` (stereo partly drawn), the result in data set [2], in data set [10] and in data set [11] was Active. In addition, in data set [3], the outcome was inactive.
Take `COc1ccc(OC(=O)[C@H](CCCCN2CC(Cl)CC(C)(C)C2)N2CC(Cl)CC(C)(C)C2)c2ccccc12` (stereo partly drawn): the outcome in data set [2], in data set [10] and in data set [11] was Active. For the same compound, the outcome in data set [3] was inactive.
Consider `CC1(C)CC(Cl)CN(CCCCCCN2CC(Cl)CC(C)(C)C2)C1` (stereo not drawn), for which the result in data set [4] was Active.
In the case of `CC1(C)CC(Cl)CN(CCCC[C@@H](C(=O)OCc2ccccc2)N2CC(Cl)CC(C)(C)C2)C1` (stereo partly drawn), the outcome in data set [1], in [2] and in data set [3] was Active.
`CC1(C)CC(Cl)CN(CCCC[C@@H](C(=O)OCCCc2ccccc2)N2CC(Cl)CC(C)(C)C2)C1` (stereo partly drawn): the outcome in data set [2] was Active. Also, in data set [3], the result was inactive.
